{"source": "ChEMBL document CHEMBL4270599", "about": "“Synthesis of a 3'-C-ethynyl-β-d-ribofuranose purine nucleoside library: Discovery of C7-deazapurine analogs as potent antiproliferative nucleosides” (Eur J Med Chem, 2018)", "key": {"[1]": {"system": "NCI-H322M", "assay": "Cytotoxicity against human NCI-H322M cells after 48 hrs by SRB assay", "assay_type": "functional"}, "[2]": {"system": "LOX IMVI", "assay": "Cytotoxicity against human LOXIMVI cells after 48 hrs by SRB assay", "assay_type": "functional"}, "[3]": {"system": "SK-MEL-2", "assay": "Cytotoxicity against human SK-MEL-2 cells after 48 hrs by SRB assay", "assay_type": "functional", "details": "SK-MEL-2, 48 h"}, "[4]": {"system": "SN12C", "assay": "Cytotoxicity against human SN12C cells after 48 hrs by SRB assay", "assay_type": "functional"}, "[5]": {"system": "EKVX", "assay": "Growth inhibition of human EKVX cells assessed as cell growth at 10^-8 M incubated for 48 hrs by sulforhodamine B assay relative to control", "assay_type": "functional", "details": "read-out: Activity"}, "[6]": {"system": "HOP-92", "assay": "Growth inhibition of human HOP92 cells assessed as cell growth at 10^-8 M incubated for 48 hrs by sulforhodamine B assay relative to control", "assay_type": "functional", "details": "HOP-92, 48 h, read-out: Activity"}, "[7]": {"system": "NCI-H322M", "assay": "Growth inhibition of human NCI-H322M cells assessed as cell growth at 10^-8 M incubated for 48 hrs by sulforhodamine B assay relative to control", "assay_type": "functional", "details": "read-out: Activity"}, "[8]": {"system": "HCC 2998", "assay": "Growth inhibition of human HCC2998 cells assessed as cell growth at 10^-8 M incubated for 48 hrs by sulforhodamine B assay relative to control", "assay_type": "functional", "details": "HCC 2998, 48 h, read-out: Activity"}, "[9]": {"system": "KM12", "assay": "Growth inhibition of human KM12 cells assessed as cell growth at 10^-8 M incubated for 48 hrs by sulforhodamine B assay relative to control", "assay_type": "functional", "details": "KM12, 48 h, read-out: Activity"}, "[10]": {"system": "SF-539", "assay": "Growth inhibition of human SF539 cells assessed as cell growth at 10^-8 M incubated for 48 hrs by sulforhodamine B assay relative to control", "assay_type": "functional", "details": "SF-539, 48 h, read-out: Activity"}, "[11]": {"system": "SNB-19", "assay": "Growth inhibition of human SNB19 cells assessed as cell growth at 10^-8 M incubated for 48 hrs by sulforhodamine B assay relative to control", "assay_type": "functional", "details": "SNB-19, 48 h, read-out: Activity"}, "[12]": {"system": "OVCAR-5", "assay": "Growth inhibition of human OVCAR5 cells assessed as cell growth at 10^-8 M incubated for 48 hrs by sulforhodamine B assay relative to control", "assay_type": "functional", "details": "OVCAR-5, 48 h, read-out: Activity"}, "[13]": {"system": "A498", "assay": "Growth inhibition of human A498 cells assessed as cell growth at 10^-8 M incubated for 48 hrs by sulforhodamine B assay relative to control", "assay_type": "functional", "details": "A498, 48 h, read-out: Activity"}, "[14]": {"system": "SN12C", "assay": "Growth inhibition of human SN12C cells assessed as cell growth at 10^-8 M incubated for 48 hrs by sulforhodamine B assay relative to control", "assay_type": "functional", "details": "read-out: Activity"}, "[15]": {"system": "T47D", "assay": "Growth inhibition of human T47D cells assessed as cell growth at 10^-8 M incubated for 48 hrs by sulforhodamine B assay relative to control", "assay_type": "functional", "details": "read-out: Activity"}, "[16]": {"system": "A549", "assay": "Growth inhibition of human A549/ATCC cells assessed as cell growth at 10^-7 M incubated for 48 hrs by sulforhodamine B assay relative to control", "assay_type": "functional", "details": "A549, 48 h, read-out: Activity"}, "[17]": {"system": "SNB-75", "assay": "Growth inhibition of human SNB75 cells assessed as cell growth at 10^-7 M incubated for 48 hrs by sulforhodamine B assay relative to control", "assay_type": "functional", "details": "SNB-75, 48 h, read-out: Activity"}, "[18]": {"system": "LOX IMVI", "assay": "Growth inhibition of human LOXIMVI cells assessed as cell growth at 10^-7 M incubated for 48 hrs by sulforhodamine B assay relative to control", "assay_type": "functional", "details": "read-out: Activity"}, "[19]": {"system": "MDA-MB-435", "assay": "Growth inhibition of human MDA-MB-435 cells assessed as cell growth at 10^-7 M incubated for 48 hrs by sulforhodamine B assay relative to control", "assay_type": "functional", "details": "MDA-MB-435, 48 h, read-out: Activity"}, "[20]": {"system": "MDA-MB-231", "assay": "Growth inhibition of human MDA-MB-231 cells assessed as cell growth at 10^-7 M incubated for 48 hrs by sulforhodamine B assay relative to control", "assay_type": "functional", "details": "MDA-MB-231, 48 h, read-out: Activity"}, "[21]": {"system": "SR", "assay": "Growth inhibition of human SR cells assessed as cell growth at 10^-6 M incubated for 48 hrs by sulforhodamine B assay relative to control", "assay_type": "functional", "details": "read-out: Activity"}, "[22]": {"system": "OVCAR-5", "assay": "Growth inhibition of human OVCAR5 cells assessed as cell growth at 10^-6 M incubated for 48 hrs by sulforhodamine B assay relative to control", "assay_type": "functional", "details": "OVCAR-5, 48 h, read-out: Activity"}, "[23]": {"system": "NCI/ADR-RES", "assay": "Growth inhibition of human NCI/ADR-RES cells assessed as cell growth at 10^-6 M incubated for 48 hrs by sulforhodamine B assay relative to control", "assay_type": "functional", "details": "read-out: Activity"}, "[24]": {"system": "MDA-MB-231", "assay": "Growth inhibition of human MDA-MB-231 cells assessed as cell growth at 10^-6 M incubated for 48 hrs by sulforhodamine B assay relative to control", "assay_type": "functional", "details": "MDA-MB-231, 48 h, read-out: Activity"}, "[25]": {"system": "OVCAR-4", "assay": "Growth inhibition of human OVCAR4 cells assessed as cell growth at 10^-5 M incubated for 48 hrs by sulforhodamine B assay relative to control", "assay_type": "functional", "details": "OVCAR-4, 48 h, read-out: Activity"}, "[26]": {"system": "SR", "assay": "Growth inhibition of human SR cells assessed as cell growth at 10^-4 M incubated for 48 hrs by sulforhodamine B assay relative to control", "assay_type": "functional", "details": "read-out: Activity"}, "[27]": {"system": "NCI-H226", "assay": "Growth inhibition of human NCI-H226 cells assessed as cell growth at 10^-4 M incubated for 48 hrs by sulforhodamine B assay relative to control", "assay_type": "functional", "details": "NCI-H226, 48 h, read-out: Activity"}, "[28]": {"system": "MDA-MB-231", "assay": "Growth inhibition of human MDA-MB-231 cells assessed as cell growth at 10^-4 M incubated for 48 hrs by sulforhodamine B assay relative to control", "assay_type": "functional", "details": "MDA-MB-231, 48 h, read-out: Activity"}, "[29]": {"system": "UACC-62", "assay": "Growth inhibition of human UACC62 cells assessed as cell growth at 10^-8 M incubated for 48 hrs by sulforhodamine B assay relative to control", "assay_type": "functional", "details": "UACC-62, 48 h, read-out: Activity"}, "[30]": {"system": "UACC-62", "assay": "Growth inhibition of human UACC62 cells assessed as cell growth at 10^-7 M incubated for 48 hrs by sulforhodamine B assay relative to control", "assay_type": "functional", "details": "UACC-62, 48 h, read-out: Activity"}, "[31]": {"system": "HMEC-1", "assay": "Antiproliferative activity against HMEC1 cells after 4 days by Coulter counter method", "assay_type": "cell-based", "details": "Homo sapiens, HMEC-1, 96 h", "outline": "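Primary HUVEC, primary HMVEC-d and the HMEC-1 line seeded at 20,000 cells/well in gelatin-coated plates in EC growth medium (EGM2). After overnight incubation, 5-fold compound dilutions added. Cells proliferated four days with compound, then trypsinized and counted by Coulter counter to derive IC₅₀.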"}, "[32]": {"details": "read-out: LC50 (the source's name)"}}, "data": [{"molecule": "C#C[C@@]1(O)[C@@H](CO)O[C@@H](n2cc(Br)c3c(N)ncnc32)[C@@H]1O", "values": [{"measurement": "GI50", "setting": "[1]; read-out: GI50", "value": "326 to 372", "unit": "nM"}, {"measurement": "TGI", "setting": "[1]; read-out: TGI", "value": "4740 to 5410", "unit": "nM"}, {"measurement": "CC50", "setting": "[1]; read-out: pLC50 (the source's name) (converted)", "value": "> 100000", "unit": "nM"}, {"measurement": "GI50", "setting": "[2]; read-out: GI50", "value": "29 to 105", "unit": "nM"}, {"measurement": "CC50", "setting": "[2]; [32]", "value": "720 to 2130", "unit": "nM"}, {"measurement": "TGI", "setting": "[2]; read-out: TGI", "value": "176 to 351", "unit": "nM"}, {"measurement": "GI50", "setting": "[3]; read-out: GI50", "value": "197 to 916", "unit": "nM"}, {"measurement": "CC50", "setting": "[3]; [32]", "value": "49500 to 100000", "unit": "nM"}, {"measurement": "TGI", "setting": "[3]; read-out: TGI", "value": "430 to 758", "unit": "nM"}, {"measurement": "GI50", "setting": "[4]; read-out: GI50", "value": "37.7 to 218", "unit": "nM"}, {"measurement": "CC50", "setting": "[4]; [32]", "value": "> 100000", "unit": "nM"}, {"measurement": "TGI", "setting": "[4]; read-out: TGI", "value": "> 100000", "unit": "nM"}, {"measurement": "TGI", "setting": "[4]; read-out: pTGI (converted)", "value": "> 100000", "unit": "nM"}, {"measurement": "growth at 0.01 µM", "setting": "[5]", "value": 85, "unit": "%"}, {"measurement": "growth at 0.01 µM", "setting": "[6]", "value": "90 to 94", "unit": "%"}, {"measurement": "growth at 0.01 µM", "setting": "[7]", "value": "91 to 95", "unit": "%"}, {"measurement": "growth at 0.01 µM", "setting": "[8]", "value": "86 to 99", "unit": "%"}, {"measurement": "growth at 0.01 µM", "setting": "[9]", "value": "91 to 95", "unit": "%"}, {"measurement": "growth at 0.01 µM", "setting": "[10]", "value": "91 to 93", "unit": "%"}, {"measurement": "growth at 0.01 µM", "setting": "[11]", "value": "64 to 98", "unit": "%"}, {"measurement": "growth at 0.01 µM", "setting": "[12]", "value": "98 to 99", "unit": "%"}, {"measurement": "growth at 0.01 µM", "setting": "[13]", "value": "95 to 97", "unit": "%"}, {"measurement": "growth at 0.01 µM", "setting": "[14]", "value": "76 to 96", "unit": "%"}, {"measurement": "growth at 0.01 µM", "setting": "[15]", "value": "64 to 81", "unit": "%"}, {"measurement": "growth at 0.1 µM", "setting": "[16]", "value": "48 to 80", "unit": "%"}, {"measurement": "growth at 0.1 µM", "setting": "[17]", "value": "81 to 96", "unit": "%"}, {"measurement": "growth at 0.1 µM", "setting": "[18]", "value": "20 to 52", "unit": "%"}, {"measurement": "growth at 0.1 µM", "setting": "[19]", "value": "51 to 70", "unit": "%"}, {"measurement": "growth at 0.1 µM", "setting": "[20]", "value": "36 to 71", "unit": "%"}, {"measurement": "growth at 1 µM", "setting": "[21]", "value": "7 to 9", "unit": "%"}, {"measurement": "growth at 1 µM", "setting": "[22]", "value": "33 to 56", "unit": "%"}, {"measurement": "growth at 1 µM", "setting": "[23]", "value": 6, "unit": "%"}, {"measurement": "growth at 1 µM", "setting": "[24]", "value": "2 to 8", "unit": "%"}, {"measurement": "growth at 10 µM", "setting": "[25]", "value": 7, "unit": "%"}, {"measurement": "growth at 100 µM", "setting": "[26]", "value": "2 to 6", "unit": "%"}, {"measurement": "growth at 100 µM", "setting": "[27]", "value": 23, "unit": "%"}, {"measurement": "growth at 100 µM", "setting": "[28]", "value": 9, "unit": "%"}, {"measurement": "growth at 0.01 µM", "setting": "[29]", "value": "93 to 101", "unit": "%"}, {"measurement": "growth at 0.1 µM", "setting": "[30]", "value": "56 to 84", "unit": "%"}, {"measurement": "IC50", "setting": "[31]", "value": 4.5, "unit": "nM"}]}]}
